# ChEMBL document CHEMBL1125592, “Calcium channel blocking and positive inotropic activities of ethyl 5-cyano-1,4-dihydro-6-methyl-2-[(phenylsulfonyl)methyl]-4-aryl-3- pyridine-carboxylate and analogues. Synthesis and structure-activity relationships” (J Med Chem, 1991)
# Target: Voltage-gated L-type calcium channel (Rattus norvegicus, UniProt P22002+Q02485+P27732)
# Assay: Affinity to bind dihydropyridine receptor (DHP receptor) by inhibiting the radioligand [3H]nitrendipine
# Assay type: protein assay
# Summary of the method: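 [3H]nitrendipine displacement, rat brain cortical membranes. Each compound first screened at 1000 nM; if inhibition exceeded 40%, a four- to seven-point curve with unlabeled compound was run. IC50 generally mean of two experiments, each in triplicate. ">1000 nM" means under 40% inhibition of control binding at 1000 nM.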
row,SMILES,IC50
1,CCO/C(O)=C1\C(CS(=O)(=O)c2ccncc2)=NC(C)=C(C#N)C1c1ccccc1Cl (centres undefined),713 nM
2,CCO/C(O)=C1\C(CS(=O)(=O)c2ccccc2)=NC(C)=C(C#N)C1c1cccc[n+]1[O-] (centres undefined),> 1000 nM
3,CCO/C(O)=C1\C(CS(=O)(=O)c2ccccc2)=NC(C)=C(C#N)C1c1ccccc1Cl (centres undefined),720 nM
4,CCO/C(O)=C1\C(CSc2ccncc2)=NC(C)=C(C#N)C1c1ccccn1 (centres undefined),> 1000 nM
5,CCO/C(O)=C1\C(CSc2ccccc2)=NC(C)=C(C#N)C1c1cccc([N+](=O)[O-])c1 (centres undefined),870 nM
6,CCO/C(O)=C1\C(CSc2ccccc2)=NC(C)=C(C#N)C1c1ccccn1 (centres undefined),> 1000 nM
7,CCCCc1ccc(S(=O)(=O)CC2=NC(C)=C(C#N)C(c3ccccc3C(F)(F)F)/C2=C(\O)OCC)c(C)c1 (centres undefined),> 1000 nM
8,CCO/C(O)=C1\C(CSc2ccccc2)=NC(C)=C(C#N)C1c1ccco1 (centres undefined),1354 nM
9,CCO/C(O)=C1\C(CS(=O)(=O)c2ccncc2)=NC(C)=C(C#N)C1c1cccc(Cl)c1Cl (centres undefined),434 nM
10,CCOC(=O)C1=C(CSc2ccccc2)N(CCN(CC)CC)C(C)=C(C#N)C1c1ccccc1C(F)(F)F (centres undefined),1000 nM
11,CCO/C(O)=C1\C(CS(=O)(=O)c2ccccc2)=NC(C)=C(C#N)C1c1ccccn1 (centres undefined),> 1000 nM
12,CC1=C(C#N)C(c2ccccc2C(F)(F)F)C(C(=O)O)=C(CSc2ccccc2)N1 (centres undefined),> 1000 nM
13,CCO/C(O)=C1\C(CS(=O)(=O)c2ccccc2)=NC(C)=C(C#N)C1c1cccnc1 (centres undefined),> 1000 nM
14,C=CCO/C(O)=C1\C(CSc2ccccc2)=NC(C)=C(C#N)C1c1ccccc1C(F)(F)F (centres undefined),580 nM
15,CC1=C(C#N)C(c2ccccc2C(F)(F)F)/C(=C(\O)OCC(O)CO)C(CS(=O)(=O)c2ccccc2)=N1 (centres undefined),> 1000 nM
16,CCO/C(O)=C1\C(CSc2ccccc2)=NC(C)=C(C#N)C1c1ccccc1 (centres undefined),> 1000 nM
17,CCO/C(O)=C1\C(CS(=O)(=O)c2ccccc2)=NC(C)=C(C#N)C1c1ccco1 (centres undefined),254 nM
18,CCO/C(O)=C1\C(CSc2ccncc2)=NC(C)=C(C#N)C1c1ccccc1Cl (centres undefined),366 nM
19,CCO/C(O)=C1\C(CS(=O)(=O)c2ccncc2)=NC(C)=C(C#N)C1c1ccccc1C (centres undefined),1410 nM
20,CCO/C(O)=C1\C(C[S+]([O-])c2ccccc2)=NC(C)=C(C#N)C1C1CCCCC1 (centres undefined),> 1000 nM
21,CCO/C(O)=C1\C(CSc2ccc(OC)cc2)=NC(C)=C(C#N)C1c1ccccc1C(F)(F)F (centres undefined),71 nM
22,CCO/C(O)=C1\C(CSc2ccncc2)=NC(C)=C(C#N)C1c1cccc(Cl)c1Cl (centres undefined),1400 nM
23,CC1=C(C#N)C(c2ccccc2C(F)(F)F)/C(=C(\O)OCCC#N)C(CSc2ccccc2)=N1 (centres undefined),1000 nM
24,CCO/C(O)=C1\C(CSc2ccc(Cl)cc2)=NC(C)=C(C#N)C1c1ccccc1C(F)(F)F (centres undefined),100 nM
25,CCO/C(O)=C1\C(C[S+]([O-])c2ccccc2)=NC(C)=C(C#N)C1c1ccco1 (centres undefined),> 1000 nM
26,CO/C(O)=C1\C(CSc2ccccc2)=NC(C)=C(C#N)C1c1ccccc1C(F)(F)F (centres undefined),1000 nM
27,CCO/C(O)=C1\C(CSc2ccc(Cl)c(Cl)c2)=NC(C)=C(C#N)C1c1ccccc1C(F)(F)F (centres undefined),69 nM
28,CCO/C(O)=C1\C(CSc2ccncc2)=NC(C)=C(C#N)C1c1ccccc1C(F)(F)F (centres undefined),1000 nM
29,CCCCc1ccc(SCC2=NC(C)=C(C#N)C(c3ccccc3C(F)(F)F)/C2=C(\O)OCC)c(C)c1 (centres undefined),> 1000 nM

# The next lines start with the values.
row,IC50,SMILES
1,51 nM,CCOC(=O)C1=C(C)N=C(CSc2ccccn2)/C(=C(/O)OCC)C1c1ccccc1C(F)(F)F (centres undefined)
2,170 nM,CCOC(=O)C1=C(C)NC(C[S+]([O-])c2ccccc2C)=C(C(=O)OCC)C1c1ccccc1C(F)(F)F (stereo in doubt; 10b)
3,450 nM,CCO/C(O)=C1\C(CSc2ccccc2)=NC(C)=C(C#N)C1c1ccccc1C(F)(F)F (centres undefined)
4,160 nM,CCOC(=O)C1=C(C)NC(C[S+]([O-])c2ccccc2C)=C(C(=O)OCC)C1c1ccccc1C(F)(F)F (stereo in doubt; 10a)
5,> 1000 nM,CCO/C(O)=C1\C(C[S+]([O-])c2ccccc2)=NC(C)=C(C#N)C1c1ccccc1OC(F)F (centres undefined)
6,27 nM,CCOC(=O)C1=C(C)N=C(C[S+]([O-])c2ccccc2)/C(=C(/O)OCC)C1c1ccccc1C(F)(F)F (centres undefined)
7,> 1000 nM,CCO/C(O)=C1\C(CSc2ccccn2)=NC(C)=C(C#N)C1c1ccccc1C(F)(F)F (centres undefined)
8,> 1000 nM,CC1=C(C#N)C(c2ccccc2C(F)(F)F)C(C(=O)O)=C(C[S+]([O-])c2ccccc2)N1 (centres undefined)
9,10 nM,CCOC(=O)C1=C(C)N=C(C[S+]([O-])c2ccccn2)/C(=C(/O)OCC)C1c1ccccc1C(F)(F)F (centres undefined)
10,> 1000 nM,CCO/C(O)=C1\C(C[S+]([O-])c2ccccc2)=NC(C)=C(C#N)C1c1ccccn1 (centres undefined)
11,32.5 nM,CCOC(=O)C1=C(C)N=C(CSc2ccncc2)/C(=C(/O)OCC)C1c1ccccc1C(F)(F)F (centres undefined)
12,> 1000 nM,CC1=C(C#N)C(c2ccccc2C(F)(F)F)/C(=C(\O)OCCN2CCOCC2)C(C[S+]([O-])c2ccccc2)=N1 (centres undefined)
13,49 nM,CCOC(=O)C1=C(C)N=C(CSc2ccccc2C)/C(=C(/O)OCC)C1c1ccccc1C(F)(F)F (centres undefined)
14,> 1000 nM,CCOC(=O)C1=C(C[S+]([O-])c2ccccc2)N(C)C(C)=C(C#N)C1c1ccccc1C(F)(F)F (centres undefined)
15,267 nM,CCO/C(O)=C1\C(CSc2ccccc2F)=NC(C)=C(C#N)C1c1ccccc1C(F)(F)F (centres undefined)
16,37.4 nM,CCOC(=O)C1=C(C)N=C(C[S+]([O-])c2ccncc2)/C(=C(/O)OCC)C1c1ccccc1C(F)(F)F (centres undefined)
17,> 1000 nM,CCO/C(O)=C1\C(C[S+]([O-])c2ccc(NC(C)=O)cc2)=NC(C)=C(C#N)C1c1ccccc1C(F)(F)F (centres undefined)
18,> 1000 nM,CCO/C(O)=C1\C(C[S+]([O-])c2ccccc2)=NC(C)=C(C#N)C1c1ccccc1 (centres undefined)
19,1900 nM,CCO/C(O)=C1\C(C[S+]([O-])c2ccccn2)=NC(C)=C(C#N)C1c1ccccc1C(F)(F)F (centres undefined)
20,1.6 nM,CCOC(=O)C1=C(C)N=C(CSc2ccccc2)/C(=C(/O)OCC)C1c1ccccc1C(F)(F)F (centres undefined)
21,> 1000 nM,CCOC(=O)C1=C(C)N=C(C[S+]([O-])c2ccccc2)/C(=C(/O)OCC)C1c1cccnc1 (centres undefined)
22,> 1000 nM,CCO/C(O)=C1\C(C[S+]([O-])c2ccc(Cl)cc2)=NC(C)=C(C#N)C1c1ccccc1C(F)(F)F (centres undefined)
23,21 nM,CCOC(=O)C1=C(C)N=C(C[S+]([O-])c2ccc(OC)cc2)/C(=C(/O)OCC)C1c1ccccc1C(F)(F)F (stereo in doubt; 8a)
24,36 nM,CCO/C(O)=C1\C(CSc2ccccc2Cl)=NC(C)=C(C(=O)OC)C1c1ccccc1C(F)(F)F (centres undefined)
25,> 1000 nM,CCO/C(O)=C1\C(CSc2ccccc2Cl)=NC(C)=C(C#N)C1c1ccccc1C(F)(F)F (centres undefined)
26,> 1000 nM,CCO/C(O)=C1\C(CSc2ccccc2C)=NC(C)=C(C#N)C1c1ccccc1C(F)(F)F (centres undefined)
27,1000 nM,CC1=C(C#N)C(c2ccccc2C(F)(F)F)/C(=C(\O)OCCO)C(C[S+]([O-])c2ccccc2)=N1 (centres undefined)
28,523 nM,CCOC(=O)C1=C(C)N=C(CSc2ccccc2)/C(=C(/O)OCC)C1c1cccnc1 (centres undefined)
29,18 nM,CCOC(=O)C1=C(C)N=C(C[S+]([O-])c2ccc(OC)cc2)/C(=C(/O)OCC)C1c1ccccc1C(F)(F)F (stereo in doubt; 8b)
30,681 nM,CCO/C(O)=C1\C(C[S+]([O-])c2ccc(Cl)c(Cl)c2)=NC(C)=C(C#N)C1c1ccccc1C(F)(F)F (centres undefined)
